Reference: ChEMBL document CHEMBL1828538, “Synthesis and pharmacological evaluation of indole-based sigma receptor ligands” (Eur J Med Chem, 2011)
Calls of active or inactive are those of the source. No cut-off for these calls is given here.

What was measured:
D(2) dopamine receptor = D(2) dopamine receptor (Homo sapiens, UniProt P14416); assay: Displacement of [3H]YM-09151-2 from human D2 receptor expressed in CHO cells; type: cell-based
In short: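 CHOp-D2 or CHOp-D3 cells were labelled with 0.2–0.5 nM [3H]YM-09151-2, and nonspecific binding was set with 1 μM chlorpromazine. Ki was from standard competition conditions, as mean ± SEM of replicate assays.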

[1] = Displacement of radioligand from BZT-sensitive L-type calcium channel assessed as 50% receptor inhibition at 10^-7 M
In short: (§1)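 Part of a contracted (NovaScreen) panel of 64 radioligand/enzyme assays, with the test compound run at 10⁻⁵ M and 10⁻⁷ M. Each assay was scored by whether radioligand displacement exceeded 50% at each concentration.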

[2] = target: Histamine H1 receptor (Homo sapiens) (UniProt P35367); assay: Displacement of radioligand from histamine H1 receptor assessed as 50% receptor inhibition at 10^-7 M; in short: as §1
Chain of Histamine H1 receptor (Homo sapiens) (P35367 whole entry): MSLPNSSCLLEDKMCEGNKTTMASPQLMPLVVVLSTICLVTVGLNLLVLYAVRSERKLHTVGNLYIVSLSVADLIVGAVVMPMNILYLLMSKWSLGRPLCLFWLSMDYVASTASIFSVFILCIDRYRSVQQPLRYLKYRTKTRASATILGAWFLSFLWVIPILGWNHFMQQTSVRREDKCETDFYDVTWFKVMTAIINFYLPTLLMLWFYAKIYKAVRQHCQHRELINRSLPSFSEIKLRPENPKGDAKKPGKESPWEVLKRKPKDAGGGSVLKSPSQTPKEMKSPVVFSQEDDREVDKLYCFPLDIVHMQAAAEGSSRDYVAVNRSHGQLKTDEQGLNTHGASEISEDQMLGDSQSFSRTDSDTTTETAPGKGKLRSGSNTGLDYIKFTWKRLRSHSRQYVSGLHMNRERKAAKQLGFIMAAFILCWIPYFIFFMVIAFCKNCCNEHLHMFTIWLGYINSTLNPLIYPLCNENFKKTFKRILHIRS

Chain of D(2) dopamine receptor (P14416 whole entry): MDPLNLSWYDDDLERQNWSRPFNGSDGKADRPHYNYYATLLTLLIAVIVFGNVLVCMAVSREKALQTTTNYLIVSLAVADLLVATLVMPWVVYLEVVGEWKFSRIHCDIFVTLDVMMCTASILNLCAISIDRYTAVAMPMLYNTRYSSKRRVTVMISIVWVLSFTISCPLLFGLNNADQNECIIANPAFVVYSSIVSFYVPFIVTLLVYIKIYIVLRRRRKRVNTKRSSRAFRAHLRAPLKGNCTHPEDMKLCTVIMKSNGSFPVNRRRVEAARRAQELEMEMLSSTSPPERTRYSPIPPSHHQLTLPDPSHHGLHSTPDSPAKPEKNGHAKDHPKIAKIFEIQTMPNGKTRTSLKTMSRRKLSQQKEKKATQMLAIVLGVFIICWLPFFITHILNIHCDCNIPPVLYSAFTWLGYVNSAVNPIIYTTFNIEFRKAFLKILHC

## COc1cc2c(cc1OC)CN(CCCCn1cc(-c3ccc(F)cc3)c3ccccc31)CC2
D(2) dopamine receptor
  Ki: 870 nM
[1]
  inhibition: inactive
[2]
  inhibition: inactive
